# JMJD2C inh – human JMJD2C demethylase inhibition; Q9H3R0; GST-JMJD2C(1-420) H3K9me3 demethylation, DELFIA europium; inhibition, % at 2.35 µM; actives 0.069% (n = 330,000); AID 2099;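 active means more than half of a compound's replicate wells show inhibition beyond 50%, single wells judged on their own value; inconclusive means some, but no more than half, of replicates pass 50% inhibition; inactive means no replicate passes 50% inhibition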;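 further: signal counts dimethyl H3K9 product captured on neutravidin plate; 0% = median of DMSO wells and 100% = 0.3 times that DMSO median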
# AHR activator – human AHR activation | P35869 | AHR-responsive luciferase reporter cells, luminescence | activation, % at 5 µM | actives 2.5% (n = 320,000) | AID 2796; in the data active means activation above about 47%;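 further: 0% = vehicle wells and 100% = reference agonist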
# SR-BI HDL uptake – blocks mouse SR-BI lipid uptake from DiI-HDL; AID 488896; actives 0.96% (n = 320,000); ldlA[mSR-BI] CHO cells, DiI-HDL uptake fluorescence, 3 h; Q61009; inhibition, % at 12.5 µM;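 active means mean replicate inhibition of at least 70% and a set share of replicates each scoring 70 or more; inconclusive means meets just one of the two criteria; inactive means fails both criteria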;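 further: 0% = median of neutral control wells and 100% = median of positive control wells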
# Target sequence (Q61009 whole entry, looked up): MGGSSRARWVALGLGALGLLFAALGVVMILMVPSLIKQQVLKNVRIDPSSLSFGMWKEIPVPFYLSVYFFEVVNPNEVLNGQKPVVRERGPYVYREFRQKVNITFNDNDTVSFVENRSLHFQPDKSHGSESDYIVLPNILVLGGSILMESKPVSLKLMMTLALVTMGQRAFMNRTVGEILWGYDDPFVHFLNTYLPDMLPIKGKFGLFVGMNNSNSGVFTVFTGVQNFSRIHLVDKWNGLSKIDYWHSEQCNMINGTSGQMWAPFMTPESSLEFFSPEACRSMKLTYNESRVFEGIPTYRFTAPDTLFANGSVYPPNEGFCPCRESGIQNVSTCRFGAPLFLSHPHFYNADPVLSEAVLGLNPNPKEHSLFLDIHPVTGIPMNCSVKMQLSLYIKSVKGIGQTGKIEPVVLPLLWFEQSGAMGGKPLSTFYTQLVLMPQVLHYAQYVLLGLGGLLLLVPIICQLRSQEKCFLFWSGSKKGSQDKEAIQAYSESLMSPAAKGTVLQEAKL
# SR-BI DiI-HDL act – activators of SR-BI mediated HDL lipid uptake. CHO ldlA[mSR-BI] cells, DiI-HDL uptake fluorescence, 3 h; 100 = double the neutral-control signal. actives 0.096% (n = 320,000). activation, % at 12.5 µM;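 active means mean replicate activation of at least 60% and every replicate at or above 60%; inconclusive means mean or all-replicate condition met, but not both; inactive means mean below 60% and not all replicates reaching 60%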;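 further: 0% = median plate neutral-control signal and 100% = twice that signal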
#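 System: LDL receptor-deficient CHO ldlA cells overexpressing murine SR-BI | Timing: 3 h uptake period with compound, 37 °C | Medium: HEPES-buffered (25 mM, pH 7.4) F12 plus 0.5% BSA | Dosing: Single-point compound dose | Signal: Bottom-read fluorescence, 550/595 nm | Read-out: Retained DiI signal reflecting DiI-HDL uptake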
# FXN GAA850 act – increases GAA850 frataxin promoter reporter activity | HEK293 lucGAA850 FXN promoter luciferase reporter, 24 h; percent of 10 µM SAHA response | activation, % at 6 µM | actives 0.56% (n = 360,000);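 active means activation above the average of all compounds screened plus 3 SD, cutoff fixed separately per campaign, cut at about 7.5% in these data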;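 further: 0% = DMSO wells and 100% = 10 µM SAHA wells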
# GAA30 FXN cntr – activates GAA30 frataxin promoter, counter-screen for GAA850 activators; activation, % at 6 µM; shares compounds with FXN GAA850 act; actives 66% (n = 1,900); AID 588350; HEK293 lucGAA30 FXN promoter luciferase, 24 h; DMSO = 0%, 5 µM ipriflavone = 100%;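 active means mean activation above the mean of solvent-only control wells plus 3 SD, cut at about 22% in these data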;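 further: counterscreen of GAA850 promoter hits where activity marks nonselective or luminescence artifacts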
# GAA850 confirm – GAA850 FXN promoter activation confirmation. shares compounds with FXN GAA850 act. HEK293 lucGAA850 FXN promoter luciferase reporter, 24 h; 100% = activation by SAHA. activation, % at 6 µM. actives 86% (n = 1,900). AID 588351;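 active means mean activation above a set limit taken from the primary screen, cut at about 8% in these data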;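 further: 0% = DMSO wells and 100% = 10 µM SAHA wells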
# Numbers without * were called inactive; ? = inconclusive; . = no result shown. The list is not random: actives were taken first. Their share in the collection is about 3.7%.
SMILES,JMJD2C inh,AHR activator,SR-BI HDL uptake,SR-BI DiI-HDL act,FXN GAA850 act,GAA30 FXN cntr,GAA850 confirm
CCCN(C(=O)COC(=O)CSc1ccc([N+](=O)[O-])cc1)C1CCS(=O)(=O)C1 (stereo not given),13,0,-2,2,-1,.,.
O=C(N/N=C/c1ccc(F)cc1)c1cc(-c2ccc3c(c2)OCO3)n[nH]1,7,39,3,-3,1,.,.
Cc1ccc(NC(=O)C2Cc3ccccc3C(=O)O2)cc1 (stereo not given),.,16,-24,24,8.3*,86*,33*
CCC(=O)c1ccc(OCC(=O)OC(C)C(=O)Nc2c(C)n(C)n(-c3ccccc3)c2=O)cc1 (stereo not given),.,.,-3,3,-2,.,.
Cc1ccc(C)c(S(=O)(=O)N2CCCOC2CNC(=O)C(=O)NCc2ccccc2)c1 (stereo not given),4,2,40,.,-3,.,.
Cc1ccc(NC(=S)N2CCC(c3nc4ccccc4s3)CC2)cc1,-2,-1,23,-23,-1,.,.
CCC(C(=O)NC1CCCCC1)N(Cc1cccs1)C(=O)CCC(=O)Nc1cc(C)on1 (stereo not given),1,2,-7,7,-1,.,.
Cc1cccc(-n2cc(-c3ccccc3)c3c(=O)[nH]cnc32)c1,0,15,29,-29,8.9*,23*,11*
O=C(c1ccc2c(c1)OCO2)N1CCC2(CC1)Oc1ccc(Cl)cc1C(=O)C21CC(c2ccccc2)=NO1 (stereo not given),-1,4,23,-23,0,.,.
CCc1nn(C(CC)C(=O)NCCc2ccc(OC)cc2OC)c(=O)c2cc3occc3n12 (stereo not given),8,7,22,-22,10*,13,9.5*
CCN(CC)CCn1c2ccccc2c2nc3ccc([N+](=O)[O-])cc3cc21,-8,6,26,-26,11*,24*,28*
CN(C)c1ncnc2sc(-c3ccccc3)cc12,-3,25,33,-33,9.0*,46*,18*
O=C(/C=C/c1ccc([N+](=O)[O-])cc1)c1ccccc(=O)c1O,.,.,20,-20,9.5*,-101,-26
O=C(CNS(=O)(=O)c1ccc(Br)cc1)NC1CCCC1,-3,3,-27,27,1,.,.
COC(=O)N=Nc1c(O)[nH]c2ccc(Br)cc12,-12,70*,.,.,10*,144*,32*
CC(C)=CC(=O)NCCc1ccccc1,3,6,-11,11,15*,75*,20*
CNC(=O)NNC(=O)c1csc(-c2ccc(C(F)(F)F)cc2Cl)n1,-32,8,-3,3,1,.,.
Clc1ccc(/C=N/Nc2ncnc3nc[nH]c23)cc1,-6,66*,.,.,9.8*,110*,50*
N#CCCNS(=O)(=O)c1ccc(C(=O)OCCCOC(=O)c2ccc(S(=O)(=O)NCCC#N)cc2)cc1,-1,3,-5,5,0,.,.
O=C(NC1CCCC1)C(c1ccccc1)N(Cc1ccccc1)C(=O)c1csnn1 (stereo not given),-1,-1,-12,12,-1,.,.
O=C1CCCN1CCCNc1ncnc2c1cnn2-c1ccc(Cl)cc1,-5,7,3,-3,15*,76*,33*
Fc1ccc(Nc2nc(-c3ccncc3)cs2)cc1,-5,12,47,-47,7.9*,89*,33*
O=C(Nc1ncc(Cc2cccc(Cl)c2Cl)s1)c1ccc([N+](=O)[O-])cc1,0,3,66,-66,0,.,.
COc1ccc(-c2nc(-c3ccc(O)cc3O)cs2)cc1OC,-1,.,91*,-91,8.7*,75*,36*
NNc1ccc(Cl)c(C(=O)O)c1,-4,3,.,.,8.7*,81*,23*
SMILES,JMJD2C inh,AHR activator,SR-BI HDL uptake,SR-BI DiI-HDL act,FXN GAA850 act,GAA30 FXN cntr,GAA850 confirm
COc1ccccc1-c1ccc2c(c1)C(C)(Cc1ccc(Cl)c(Cl)c1)C(=O)N2 (stereo not given),.,.,.,.,17*,29*,11*
CSc1ccc(Cl)c(C(=O)OCC(=O)Nc2ccccc2OC(F)F)c1,-192,4,6,-6,-2,.,.
COc1ccc(-c2csc(Nc3ncccc3C)n2)cc1,11,37,17,-17,3,.,.
Cc1ccc2cc(CN(Cc3ccc(F)cc3)Cc3nnnn3C3CCCC3)c(=O)[nH]c2c1,8,1,21,-21,-1,.,.
CC(=O)c1cccc(Nc2nc(-c3ccccc3)cs2)c1,17,56*,75*,-75,7.8*,101*,28*
CCCCN(C)c1c(C)nc2ccc(C(=O)NCc3ccc(OC)cc3)cn12,.,.,.,.,-2,.,.
CCS(=O)(=O)c1ncc(Cl)c(C(=O)Nc2ccc(C)cc2)n1,10,23,-34,34,19*,-61,1
CCSc1nc2c(c(=O)[nH]c(=O)n2C)n1Cc1ccc(Cl)cc1,.,3,-3,3,7.6*,23*,18*
CNC(=S)N1CCN(S(=O)(=O)c2ccc3ccccc3c2)CC1,4,-1,-15,15,2,.,.
Cc1ccc2nc(-c3ccc(SCC(=O)Nc4nnc(C)s4)nc3)[nH]c2c1,3,42,2,-2,0,.,.
CC(C)c1c(C#N)c(N)nc(SCC(=O)c2cc3ccccc3oc2=O)c1C#N,-29,11,0,0,0,.,.
CC1(C(=O)NS(=O)(=O)c2ccccc2)CCN1C(=O)c1ccccc1CCc1ccccc1 (stereo not given),.,.,.,.,0,.,.
COc1ncnc2sc(-c3ccccc3)cc12,88,6,-32,32,9.0*,106*,37*
O=C(NCc1ccccc1)c1nc(S(=O)(=O)Cc2ccccc2)ncc1Cl,-43,1,-4,4,17*,9,28*
CCc1ccccc1NC(=O)NNS(=O)(=O)c1cc(C)ccc1C,0,2,3,-3,1,.,.
Nc1ccc2nc(-c3ccccc3)c(-c3ccccc3)nc2c1,-7,8,-7,7,14*,-5,11*
CCN1C(=O)[C@H]2[C@H]3CN=C(SCc4ccc(C(=O)OC)cc4)N3[C@@](CC)(C(=O)OC)[C@H]2C1=O,.,.,-12,12,1,.,.

# Screening results deposited in PubChem BioAssay by several laboratories.
